Source: ChEMBL document CHEMBL4354866, “TREK Channel Family Activator with a Well-Defined Structure-Activation Relationship for Pain and Neurogenic Inflammation” (J Med Chem, 2020)
Positions count from the first letter of the chain named. Active and inactive are the calls of the source.

Assays:
[1] = target: T1, Potassium channel subfamily K member 2 (Homo sapiens) (UniProt O95069); assay: Activation of recombinant human TREK1 expressed in HEK293T cells assessed as increase in probability of open channel by outside-out patch electrophysiological analysis; type: cell-based
T1 sequence (whole entry): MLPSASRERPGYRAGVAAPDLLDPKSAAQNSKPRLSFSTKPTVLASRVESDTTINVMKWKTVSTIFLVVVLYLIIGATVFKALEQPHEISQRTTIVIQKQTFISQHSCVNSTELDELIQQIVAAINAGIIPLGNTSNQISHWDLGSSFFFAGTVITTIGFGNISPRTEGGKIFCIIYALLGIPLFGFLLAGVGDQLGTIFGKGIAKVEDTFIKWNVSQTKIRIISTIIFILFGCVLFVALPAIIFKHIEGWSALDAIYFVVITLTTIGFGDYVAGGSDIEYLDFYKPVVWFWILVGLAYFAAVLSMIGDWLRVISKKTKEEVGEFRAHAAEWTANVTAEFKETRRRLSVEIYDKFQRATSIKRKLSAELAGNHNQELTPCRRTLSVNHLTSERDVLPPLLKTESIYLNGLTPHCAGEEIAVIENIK
Outline: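 Outside-out patches from HEK-293T cells transfected with human TREK-1 (pEGFP-N1). Pipettes 7–15 MΩ. Open probability measured at -60 and +60 mV. Conductance taken as first open-state current amplitude divided by voltage at ±60 mV.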

Mus musculus [2] = assay: Analgesic activity in ip dosed mouse assessed as increase in tail flick latency time measured up to 120 mins at 52 degC by tail immersion test; type: functional, organism-based
Outline: (§1)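 Male BALB/c or C57BL/6 mice, 6–8 weeks, acclimated in a holder 15 min/day for 3 days. Distal 3 cm of tail immersed at 5, 20, 40, 46 or 52 °C; flick latency recorded, cut-off 15 s. Compound i.p. in 5% DMSO/5% Tween 80/90% saline (1.25–10 mg/kg at 52 °C; 5 mg/kg across temperatures).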

Mus musculus [3] = assay: Analgesic activity in CFA-induced mouse model of chronic inflammatory pain assessed as increase in paw withdrawal latency at 5 mg/kg, ip measured up to 60 mins by Hargreaves test; type: functional, organism-based
Outline: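 CFA (20 μl) injected subcutaneously into the left hindpaw of mice. Compound given i.p. in 5% DMSO/5% Tween 80/90% saline. Heat withdrawal latency recorded with a 5 min inter-stimulation period.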

[4] = target: T1, Potassium channel subfamily K member 2 (Homo sapiens); assay: Activation of recombinant human TREK1 expressed in HEK293T cells assessed as increase in K+ current amplitude measured after compound washout by whole cell voltage clamp electrophysiological analysis; type: cell-based
Outline: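 HEK-293T cells expressing human TREK-1, whole-cell clamp. Current recorded during extracellular compound application and again after washout.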

[5] = target: Potassium channel subfamily K member 2 (Homo sapiens, UniProt O95069, F149A); assay: Activation of recombinant human TREK1 F149A mutant expressed in HEK293T cells assessed as increase in K+ current amplitude by whole cell voltage clamp electrophysiological analysis; type: cell-based
Chain of Potassium channel subfamily K member 2 (Homo sapiens, UniProt O95069, F149A) (O95069 whole entry F149A): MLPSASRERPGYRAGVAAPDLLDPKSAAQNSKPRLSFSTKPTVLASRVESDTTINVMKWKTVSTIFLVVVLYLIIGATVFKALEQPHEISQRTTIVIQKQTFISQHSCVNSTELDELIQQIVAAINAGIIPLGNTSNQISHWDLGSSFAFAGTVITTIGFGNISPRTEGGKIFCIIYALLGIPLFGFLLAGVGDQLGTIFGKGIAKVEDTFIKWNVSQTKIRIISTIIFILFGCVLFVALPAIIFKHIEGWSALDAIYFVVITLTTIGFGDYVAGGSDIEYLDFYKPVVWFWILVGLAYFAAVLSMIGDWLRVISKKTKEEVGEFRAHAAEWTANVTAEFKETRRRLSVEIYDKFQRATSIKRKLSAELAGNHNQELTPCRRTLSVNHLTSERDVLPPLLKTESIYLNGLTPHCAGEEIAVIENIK
Outline: (§2)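 Transiently transfected HEK-293T cells, whole-cell voltage clamp. Held at -60 mV, 500-ms ramp -120 to +60 mV. Pipette (mM) 140 KCl, 5 EGTA, 10 HEPES, pH 7.4; external 145 NaCl, 4 KCl, pH 7.3. Compound diluted from 10 mM DMSO stock and applied extracellularly. Current increase over control fitted to concentration–response curves for EC50.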

[6] = system: T2, Potassium channel subfamily K member 2 (Homo sapiens), O95069 [I158A]; assay: Activation of recombinant human TREK1 I158A mutant expressed in HEK293T cells assessed as increase in K+ current amplitude by whole cell voltage clamp electrophysiological analysis; type: cell-based; outline: as §2
T2 sequence (whole entry): T1 sequence (whole entry) with I158A

Mus musculus [7] = assay: Analgesic activity in mouse assessed as increase in tail flick latency time at 5 mg/kg, ip at 5 to 52 degC by tail immersion test; type: functional, organism-based; outline: as §1
[8] = target: Potassium channel subfamily K member 2 (Homo sapiens, UniProt O95069, T156A); assay: Activation of recombinant human TREK1 T156A mutant expressed in HEK293T cells assessed as increase in K+ current amplitude by whole cell voltage clamp electrophysiological analysis; type: cell-based; outline: as §2
Chain of Potassium channel subfamily K member 2 (Homo sapiens, UniProt O95069, T156A) (O95069 whole entry T156A): as the sequence (O95069 whole entry F149A) above, with A149F, T156A counted along it

[9] = system: T3, Potassium channel subfamily K member 2 (Homo sapiens), O95069 [F160A]; assay: Activation of recombinant human TREK1 F160A mutant expressed in HEK293T cells assessed as increase in K+ current amplitude by whole cell voltage clamp electrophysiological analysis; type: cell-based; outline: as §2
T3 sequence (whole entry): T1 sequence (whole entry) with F160A

Mus musculus [10] = assay: Analgesic activity in cerulein-induced mouse model of acute pancreatitis assessed as reduction in myeloperoxidase activity at 10 mg/kg, ip administered at 2 hrs interval for 10 hrs starting from post-first cerulein challenge and measured 12 hrs post-first cerulein challenge; type: functional, organism-based
Outline: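 Cerulein pancreatitis: 7 hourly i.p. injections of 50 µg/kg; 10 mg/kg compound i.p. at 2, 4, 6, 8 and 10 h. Mice killed at 12 h and pancreas harvested for MPO activity and H&E histology. Ten random fields per slide scored blind by two observers for edema, inflammatory infiltration and acinar necrosis; n = 6.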

[11] = target: T1, Potassium channel subfamily K member 2 (Homo sapiens); assay: Activation of recombinant human TREK1 expressed in HEK293T cells assessed as change in probability of open channel by inside-out patch electrophysiological analysis; type: cell-based
Outline: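 Inside-out patches from HEK-293T cells expressing human TREK-1 (pEGFP-N1), 10 μM compound. Conductance taken as first open-state amplitude over voltage at -60 or +60 mV.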

Activity [1]: Active | Activity [4]: inactive | EC50 [5]: 22.4 µM | Activity [6]: inactive | EC50 [8]: 7.57 µM | Activity [9]: inactive | Activity [11]: inactive
SMILES: Cc1ccc2nc(-c3ccc(NC(=O)[C@@H]4CC[C@H](C(=O)O)C4)cc3)sc2c1
Activity (Mus musculus [2]): Dose-dependent effect | Activity (Mus musculus [3]): Active | Activity (Mus musculus [7]): Active | Activity (Mus musculus [10]): Active
